The source of these data is paper PMC6828636 (European Journal of Drug Metabolism and Pharmacokinetics, 2019).

Structures are written as SMILES. Where two headings read alike, the source gives them in different places. Where only a bound is given, the exact number is not on record here.

The target of data set [1] is CYP2C19 (Homo sapiens, UniProt P33261). Nature of the data set: CYP2C19 inhibition in human liver microsomes. Format: in vitro ADME. The gist of the method:
(§1)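 Pooled human liver microsomes were incubated with standard CYP-selective substrates, with and without test compound at 0.03–100 μM. Standard selective inhibitors for each isoform ran in parallel as positive controls. Read-out was IC50. For CYP3A4 only, time-dependent inhibition was also tested after 30 min preincubation, using midazolam and testosterone as substrates.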

In data set [2] the target is T1, CYP1A2 (Homo sapiens, UniProt P05177).
T1 sequence (P05177 1-516): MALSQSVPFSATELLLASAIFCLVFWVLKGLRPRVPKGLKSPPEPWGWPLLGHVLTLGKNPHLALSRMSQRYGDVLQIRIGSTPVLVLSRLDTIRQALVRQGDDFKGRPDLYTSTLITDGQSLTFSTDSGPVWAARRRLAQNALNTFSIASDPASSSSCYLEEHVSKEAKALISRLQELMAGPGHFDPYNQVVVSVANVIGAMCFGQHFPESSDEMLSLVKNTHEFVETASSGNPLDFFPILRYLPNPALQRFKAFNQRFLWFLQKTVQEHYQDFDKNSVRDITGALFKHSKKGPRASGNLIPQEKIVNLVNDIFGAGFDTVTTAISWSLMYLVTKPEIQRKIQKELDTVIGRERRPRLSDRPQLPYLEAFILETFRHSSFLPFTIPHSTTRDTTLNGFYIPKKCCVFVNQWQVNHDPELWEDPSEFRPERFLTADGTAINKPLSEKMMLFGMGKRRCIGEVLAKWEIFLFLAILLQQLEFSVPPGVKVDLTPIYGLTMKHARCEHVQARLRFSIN
Description: biochemical. Format: in vitro ADME.

The target in data set [3] is T2, P-gp (Homo sapiens, UniProt P08183). Description: Efflux in CPT-P1 cells. The format is in vitro ADME. Particulars: Caco-2. The gist of the method:
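Bidirectional transport was measured in wildtype Caco-2 cells and in proprietary derivatives with reduced BCRP (CPT-B1) or P-gp (CPT-P1) expression. Test compound was used at 0.5, 2 and 10 μM in wildtype cells and at 2 μM in the reduced-expression lines. Probe substrates served as positive controls and reference inhibitors as negative controls. Efflux ratios were calculated.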

The nature of data set [4]: Phase I study: darolutamide effect on rosuvastatin pharmacokinetics. Format: in vivo, human. Particulars: darolutamide 600 mg BID with single dose rosuvastatin 5 mg.
Data set [5] deals with CYP2D6 (Homo sapiens, UniProt P10635). Description: CYP2D6 inhibition in human liver microsomes. Format: in vitro ADME. The gist of the method:
as §1

In data set [6] the target is T3, CYP2A6 (Homo sapiens, UniProt P11509).
T3 sequence (P11509 1-494): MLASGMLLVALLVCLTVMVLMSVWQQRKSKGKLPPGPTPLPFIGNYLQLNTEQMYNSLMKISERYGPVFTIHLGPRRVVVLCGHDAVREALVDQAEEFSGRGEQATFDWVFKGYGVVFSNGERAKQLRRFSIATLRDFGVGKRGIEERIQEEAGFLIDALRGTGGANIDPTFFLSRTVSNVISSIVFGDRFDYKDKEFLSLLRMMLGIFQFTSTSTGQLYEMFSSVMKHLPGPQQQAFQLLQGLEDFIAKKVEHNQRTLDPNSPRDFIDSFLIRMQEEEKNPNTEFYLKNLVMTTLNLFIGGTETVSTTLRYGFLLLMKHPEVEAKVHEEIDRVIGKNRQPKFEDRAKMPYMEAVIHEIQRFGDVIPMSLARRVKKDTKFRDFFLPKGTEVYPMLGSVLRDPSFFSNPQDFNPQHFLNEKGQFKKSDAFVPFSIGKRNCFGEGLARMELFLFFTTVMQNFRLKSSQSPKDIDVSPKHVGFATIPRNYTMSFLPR
Description: CYP2A6 inhibition in human liver microsomes. Format: in vitro ADME. The gist of the method: as §1

The conditions of data set [7]: rodents; cited from earlier work.
The target of data set [8] is T2, P-gp. Nature of the data set: P-gp inhibition in Caco-2 cells. Format: in vitro ADME. The gist of the method: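 Efflux transporter inhibition in Caco-2 monolayers. Test compound at 0.25–60 μM. Probe/reference-inhibitor pairs were digoxin/cyclosporin A (P-gp) and cladribine/Ko143 (BCRP). Probe transport was measured with and without test compound, and IC50 was derived from that inhibition.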

Data set [9] addresses CYP2E1 (Homo sapiens, UniProt P05181). Nature of the data set: CYP2E1 inhibition in human liver microsomes. The format is in vitro ADME. In outline: as §1
The target of data set [10] is BSEP (Homo sapiens, UniProt O95342). Nature of the data set: BSEP inhibition in sandwich-cultured human hepatocytes. The format is in vitro ADME. The gist of the method:
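Sandwich-cultured human hepatocytes were used. Probe substrate was taurocholic acid, with cyclosporin as reference inhibitor. Probe transport was measured without and with test compound to derive IC50. Protein was added to the medium for one tested compound, permitting a higher test concentration.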

Data set [11] has as its target T4, OCT1 (Homo sapiens, UniProt O15245).
T4 sequence (O15245 1-554): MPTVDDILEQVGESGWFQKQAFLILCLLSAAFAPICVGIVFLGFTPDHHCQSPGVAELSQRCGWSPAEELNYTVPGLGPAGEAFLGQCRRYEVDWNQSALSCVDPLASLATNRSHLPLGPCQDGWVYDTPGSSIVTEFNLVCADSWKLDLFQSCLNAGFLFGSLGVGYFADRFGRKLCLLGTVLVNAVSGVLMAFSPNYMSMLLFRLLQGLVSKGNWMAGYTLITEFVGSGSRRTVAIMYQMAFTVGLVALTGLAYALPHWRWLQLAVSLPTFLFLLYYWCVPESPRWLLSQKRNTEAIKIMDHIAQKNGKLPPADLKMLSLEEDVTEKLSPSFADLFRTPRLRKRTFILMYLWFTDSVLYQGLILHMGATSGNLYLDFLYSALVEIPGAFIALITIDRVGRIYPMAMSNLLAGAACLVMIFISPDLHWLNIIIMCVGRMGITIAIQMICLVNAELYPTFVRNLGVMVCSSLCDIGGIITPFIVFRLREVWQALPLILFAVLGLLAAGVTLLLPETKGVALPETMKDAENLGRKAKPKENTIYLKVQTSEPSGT
Nature of the data set: OCT1 uptake inhibition in transfected HEK cells. The format is in vitro ADME. The gist of the method:
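HEK cells overexpressing NTCP, OAT1, OAT3, OATP2B1, OCT1 or OCT2 were incubated with probe substrate. Pairs were estrone 3-sulfate/cyclosporin A (NTCP), PAH/probenecid (OAT1), furosemide/probenecid (OAT3), estrone 3-sulfate/glibenclamide (OATP2B1), 3H-MPP+/decynium 22 (OCT1) and 3H-MPP+/imipramine (OCT2). IC50 was determined with and without test compound, at ≤50 µM for the parent and ≤10 µM for the metabolite.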

CYP2C19, sequence (P33261 whole entry, canonical isoform): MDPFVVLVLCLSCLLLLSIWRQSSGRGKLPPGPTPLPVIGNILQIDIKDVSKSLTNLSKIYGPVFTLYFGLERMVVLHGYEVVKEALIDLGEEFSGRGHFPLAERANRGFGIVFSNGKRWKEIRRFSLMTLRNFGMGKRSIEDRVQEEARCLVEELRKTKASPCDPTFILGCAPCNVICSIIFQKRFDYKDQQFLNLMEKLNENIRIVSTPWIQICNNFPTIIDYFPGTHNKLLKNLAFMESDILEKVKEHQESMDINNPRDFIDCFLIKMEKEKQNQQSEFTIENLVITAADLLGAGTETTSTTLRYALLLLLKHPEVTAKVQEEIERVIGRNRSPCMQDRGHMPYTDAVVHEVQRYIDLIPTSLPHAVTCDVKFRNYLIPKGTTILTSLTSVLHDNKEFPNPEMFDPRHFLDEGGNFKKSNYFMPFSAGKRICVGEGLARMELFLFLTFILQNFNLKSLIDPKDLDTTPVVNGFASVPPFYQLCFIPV
BSEP, sequence (O95342 whole entry): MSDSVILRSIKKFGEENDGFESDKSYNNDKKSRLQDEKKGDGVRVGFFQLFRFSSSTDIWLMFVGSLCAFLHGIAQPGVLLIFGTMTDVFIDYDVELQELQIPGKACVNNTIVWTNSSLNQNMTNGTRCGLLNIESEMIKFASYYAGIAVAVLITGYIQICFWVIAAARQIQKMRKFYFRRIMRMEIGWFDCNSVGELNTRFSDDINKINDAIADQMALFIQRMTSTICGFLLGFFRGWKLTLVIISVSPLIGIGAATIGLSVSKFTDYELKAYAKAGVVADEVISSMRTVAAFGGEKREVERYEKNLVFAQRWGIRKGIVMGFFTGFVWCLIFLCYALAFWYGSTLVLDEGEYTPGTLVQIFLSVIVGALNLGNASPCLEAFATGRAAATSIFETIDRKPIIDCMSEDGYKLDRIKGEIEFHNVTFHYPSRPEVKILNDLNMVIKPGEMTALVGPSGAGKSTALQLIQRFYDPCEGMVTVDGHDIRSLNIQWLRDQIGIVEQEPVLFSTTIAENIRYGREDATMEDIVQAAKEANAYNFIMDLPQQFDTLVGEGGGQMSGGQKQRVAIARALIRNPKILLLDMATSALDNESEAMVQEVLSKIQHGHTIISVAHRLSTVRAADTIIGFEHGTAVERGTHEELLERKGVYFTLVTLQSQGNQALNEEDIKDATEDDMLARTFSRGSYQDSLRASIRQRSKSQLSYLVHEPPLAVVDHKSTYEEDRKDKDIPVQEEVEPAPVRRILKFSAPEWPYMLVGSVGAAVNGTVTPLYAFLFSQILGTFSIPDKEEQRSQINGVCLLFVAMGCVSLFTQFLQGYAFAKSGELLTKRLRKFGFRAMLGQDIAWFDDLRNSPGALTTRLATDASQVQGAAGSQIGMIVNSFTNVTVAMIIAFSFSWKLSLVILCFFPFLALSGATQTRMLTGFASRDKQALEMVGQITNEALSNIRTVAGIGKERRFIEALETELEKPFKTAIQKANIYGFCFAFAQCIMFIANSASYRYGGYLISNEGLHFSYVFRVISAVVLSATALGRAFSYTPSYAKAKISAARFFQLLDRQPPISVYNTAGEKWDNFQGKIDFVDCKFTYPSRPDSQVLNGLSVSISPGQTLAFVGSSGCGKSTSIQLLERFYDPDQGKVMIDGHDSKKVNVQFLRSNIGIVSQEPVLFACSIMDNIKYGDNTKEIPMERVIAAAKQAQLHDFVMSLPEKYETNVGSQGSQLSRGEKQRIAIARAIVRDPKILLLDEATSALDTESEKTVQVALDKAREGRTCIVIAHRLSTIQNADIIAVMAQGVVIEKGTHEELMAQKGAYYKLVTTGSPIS
CYP2D6, sequence (P10635 whole entry): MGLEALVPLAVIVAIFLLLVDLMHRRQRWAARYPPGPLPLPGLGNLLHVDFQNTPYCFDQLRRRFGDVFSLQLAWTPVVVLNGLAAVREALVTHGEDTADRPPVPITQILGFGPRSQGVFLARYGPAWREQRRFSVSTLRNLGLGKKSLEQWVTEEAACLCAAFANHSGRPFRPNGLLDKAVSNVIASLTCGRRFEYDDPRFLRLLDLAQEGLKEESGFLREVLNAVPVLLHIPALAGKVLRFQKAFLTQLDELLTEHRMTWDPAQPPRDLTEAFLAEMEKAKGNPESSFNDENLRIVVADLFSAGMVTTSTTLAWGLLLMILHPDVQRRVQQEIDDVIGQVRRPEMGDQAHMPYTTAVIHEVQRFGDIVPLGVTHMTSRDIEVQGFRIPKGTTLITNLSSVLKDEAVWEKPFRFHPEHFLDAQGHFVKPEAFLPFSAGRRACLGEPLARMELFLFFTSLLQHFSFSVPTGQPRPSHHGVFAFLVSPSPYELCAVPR
T2 sequence (P08183 whole entry): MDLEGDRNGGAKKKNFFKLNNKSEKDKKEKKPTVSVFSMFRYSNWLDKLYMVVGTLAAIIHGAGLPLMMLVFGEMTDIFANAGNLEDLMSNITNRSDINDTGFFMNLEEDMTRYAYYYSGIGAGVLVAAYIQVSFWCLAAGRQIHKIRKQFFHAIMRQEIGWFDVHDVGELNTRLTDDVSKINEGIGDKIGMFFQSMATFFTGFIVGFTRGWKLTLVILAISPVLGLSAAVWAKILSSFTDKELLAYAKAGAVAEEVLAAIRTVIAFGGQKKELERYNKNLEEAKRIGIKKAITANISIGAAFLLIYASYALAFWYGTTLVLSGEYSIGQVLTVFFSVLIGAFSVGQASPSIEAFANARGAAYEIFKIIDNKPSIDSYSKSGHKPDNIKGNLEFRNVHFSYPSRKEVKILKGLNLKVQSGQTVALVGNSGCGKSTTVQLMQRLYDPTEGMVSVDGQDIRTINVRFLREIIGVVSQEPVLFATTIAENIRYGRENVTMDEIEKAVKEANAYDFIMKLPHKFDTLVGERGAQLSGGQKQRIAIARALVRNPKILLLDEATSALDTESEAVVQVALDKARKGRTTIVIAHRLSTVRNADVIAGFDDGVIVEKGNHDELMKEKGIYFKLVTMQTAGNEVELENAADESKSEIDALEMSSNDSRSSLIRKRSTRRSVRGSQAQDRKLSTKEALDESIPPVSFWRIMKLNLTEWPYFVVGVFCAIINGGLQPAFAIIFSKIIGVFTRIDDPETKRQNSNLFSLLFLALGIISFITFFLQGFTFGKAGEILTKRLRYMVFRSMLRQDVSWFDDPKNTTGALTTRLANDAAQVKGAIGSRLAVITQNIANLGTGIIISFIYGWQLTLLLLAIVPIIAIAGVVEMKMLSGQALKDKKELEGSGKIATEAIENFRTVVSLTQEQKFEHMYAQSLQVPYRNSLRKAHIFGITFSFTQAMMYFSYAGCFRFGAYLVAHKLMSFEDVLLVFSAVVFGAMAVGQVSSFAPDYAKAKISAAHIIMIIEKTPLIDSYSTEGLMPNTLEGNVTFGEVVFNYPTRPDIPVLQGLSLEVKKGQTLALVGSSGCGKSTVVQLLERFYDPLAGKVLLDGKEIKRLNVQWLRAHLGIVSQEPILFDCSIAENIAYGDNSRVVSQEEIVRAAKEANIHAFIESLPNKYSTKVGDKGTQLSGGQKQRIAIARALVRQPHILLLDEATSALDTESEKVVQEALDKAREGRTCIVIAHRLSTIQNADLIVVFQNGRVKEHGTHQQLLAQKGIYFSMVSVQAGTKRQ
CYP2E1, sequence (P05181 whole entry): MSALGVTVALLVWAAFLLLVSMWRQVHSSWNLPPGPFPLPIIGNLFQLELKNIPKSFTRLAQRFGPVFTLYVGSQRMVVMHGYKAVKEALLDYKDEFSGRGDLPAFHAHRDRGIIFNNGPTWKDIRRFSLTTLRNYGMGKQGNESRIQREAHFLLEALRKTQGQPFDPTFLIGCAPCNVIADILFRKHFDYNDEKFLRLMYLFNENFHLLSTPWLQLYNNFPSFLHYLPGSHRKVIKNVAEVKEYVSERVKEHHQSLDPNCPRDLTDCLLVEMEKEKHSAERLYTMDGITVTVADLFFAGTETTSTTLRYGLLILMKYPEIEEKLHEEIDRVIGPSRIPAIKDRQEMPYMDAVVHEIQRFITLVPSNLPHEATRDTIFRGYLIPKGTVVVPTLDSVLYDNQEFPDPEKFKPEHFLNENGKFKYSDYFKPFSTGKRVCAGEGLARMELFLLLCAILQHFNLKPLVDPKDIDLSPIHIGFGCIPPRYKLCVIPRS

In the case of `CC(O)c1cc(C(=O)N[C@@H](C)Cn2ccc(-c3ccc(C#N)c(Cl)c3)n2)[nH]n1` (stereo partly drawn) [Darolutamide, darolutamide], the half-maximal inhibitory concentration (IC50) in [1] is 64.1 µM; in [2] it was greater than 100 µM; in data set [5], 81.9 µM; in [6] it was greater than 100 µM; in data set [8] it was 16.4 µM; in data set [9] it was greater than 100 µM. For the same compound, the IC50 in data set [10] is greater than 60 µM; in data set [11], greater than 50 µM. In data set [3], the efflux ratio at 2 μM came out at 3.6. The “effect of rosuvastatin on darolutamide exposure” value in data set [4] was “no clinically relevant effects”. Also, in data set [7], the “penetration of the blood-brain barrier” value is on record as “low penetration”.

As for `CC(=O)c1cc(C(=O)N[C@@H](C)Cn2ccc(-c3ccc(C#N)c(Cl)c3)n2)[nH]n1` [Keto-darolutamide, keto-darolutamide], the IC50 is 39.5 µM in [1] (read-out: IC50, CYP2C19, human liver microsomes, substrate S-mephenytoin); greater than 100 µM in data set [2] (read-out: IC50, CYP1A2, human liver microsomes, substrate phenacetin); 51.9 µM in data set [5] (read-out: IC50, CYP2D6, human liver microsomes, substrate bufuralol); greater than 100 µM in data set [6] (read-out: IC50, CYP2A6, human liver microsomes, substrate coumarin); greater than 100 µM in data set [9] (read-out: IC50, CYP2E1, human liver microsomes, substrate chlorzoxazone); greater than 300 µM in [10] (read-out: IC50, BSEP, sandwich-cultured human hepatocytes, taurocholic acid/cyclosporin, higher test concentration possible because of addition of protein to the assay media). Also, the IC50 in data set [11] (read-out: IC50, OCT1, HEK cells, substrate 3H-MPP+, reference decynium 22) is greater than 10 µM.
